Shown are actives, neighbours in structure and some others; about 4.2% of the full set was active somewhere.
TAAR1 antag = human TAAR1 antagonism. CHO RD-HGA16 TAAR1, Fluo-8 calcium fluorescence, antagonist. Q96RJ0. 360,000 compounds, 1.5% hits. AID 624466. inhibition, % at 3 µM;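 active means inhibition above a per-plate cutoff, the mean inhibition of test compounds on that plate plus 3 SD, cut at about 49% in these data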
Target sequence (Q96RJ0 whole entry, looked up): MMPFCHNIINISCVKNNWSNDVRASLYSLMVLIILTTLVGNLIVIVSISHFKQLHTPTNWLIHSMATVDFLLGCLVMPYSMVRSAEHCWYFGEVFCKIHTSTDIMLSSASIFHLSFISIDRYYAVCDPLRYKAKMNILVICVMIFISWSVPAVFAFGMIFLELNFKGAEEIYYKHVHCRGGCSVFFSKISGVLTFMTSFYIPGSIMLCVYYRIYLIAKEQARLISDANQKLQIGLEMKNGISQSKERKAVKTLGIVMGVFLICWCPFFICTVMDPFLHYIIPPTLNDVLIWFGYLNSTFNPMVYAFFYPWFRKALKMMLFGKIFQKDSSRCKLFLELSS
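Test system – hTAAR1-expressing CHO RD-HGA16 cells, Gα16-coupled · Reagent – β-PEA at EC80 concentration, post-compound challenge · Compound dosing – 3 µM, single point · Timing – 140 s kinetic read after compound, 140 s after agonist · Detection – Fluo-8 intracellular calcium dye fluorescence, real-time kinetic reads · Control set – DMSO and EC80 PEA controls · Repeats – n of 1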
OX1R antag-1 = blocks the human orexin 1 receptor; O43613; OX1R-expressing cells, FRET antagonist read-out; inhibition, % at 6.6 µM; 330,000 compounds, 1.8% hits; AID 485270; in the data active means inhibition mostly above about 38%, no sharp cut-off; inactive means mostly below about 40%
Target sequence (O43613 whole entry, looked up): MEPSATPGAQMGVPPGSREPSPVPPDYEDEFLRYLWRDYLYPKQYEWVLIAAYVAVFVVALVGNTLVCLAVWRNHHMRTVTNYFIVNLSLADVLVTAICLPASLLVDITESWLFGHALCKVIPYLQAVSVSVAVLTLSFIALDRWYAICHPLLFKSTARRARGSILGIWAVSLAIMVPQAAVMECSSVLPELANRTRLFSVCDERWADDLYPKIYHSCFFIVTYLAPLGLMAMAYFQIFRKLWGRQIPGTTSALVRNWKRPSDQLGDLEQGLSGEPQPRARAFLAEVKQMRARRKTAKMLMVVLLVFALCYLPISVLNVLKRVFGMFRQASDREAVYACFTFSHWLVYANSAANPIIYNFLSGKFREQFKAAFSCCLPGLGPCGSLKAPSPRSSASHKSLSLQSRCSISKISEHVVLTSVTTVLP
TAAR1 ag = agonists of human TAAR1. activation, % at 3 µM. CHO RD-HGA16 TAAR1, Fluo-8 calcium fluorescence; vehicle wells 0%, saturating PEA agonist 100%. 360,000 compounds, 0.99% hits;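 active means activation above the mean activation of all test compounds in the run plus 3 SD, cut at about 38% in these data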
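Signal – calcium-sensitive Fluo-8 signal, excitation 470-495, emission 515-575 nm · System – RD-HGA16 (CHO) cells co-expressing Gα16 and hTAAR1 · Incubation – 17-24 h seeding, 75 min 37 °C dye, 30 min RT · Compound dosing – 3 µM single concentration · Repeats – no replicates (n 1)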
OX1R antag-2 = antagonists of human orexin 1 receptor; CHO/OX1R cells, Fluo-8 calcium fluorescence, orexin A; inhibition, % at 5 µM; AID 434989; 330,000 compounds, 0.43% hits; O43613;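 active means inhibition above its plate's threshold, mean inhibition of all tested compounds on the plate plus 3 SD, cut at about 37% in these data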
CHO parental Ca = signal in parental CHO cells, OX1R antagonist counter-screen | parental CHO-K1, ATP-induced calcium, Fluo-8 fluorescence | inhibition, % at 5.6 µM | 330,000 compounds, 0.63% hits;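 active means inhibition above that plate's mean sample inhibition plus 3 SD, cut at about 26% in these data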
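test system = CHO parental line | reagent = ATP stimulus | measured by = intracellular calcium via Fluo-8 no-wash fluorescent dye | control set = ATP and no-ATP DMSO wells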
GalR3 antagonist = antagonists of human GalR3 | O60755 | 360,000 compounds, 0.44% hits | HEK293 GalR3-CNG cAMP membrane potential fluorescence; galR3 body fused to GalR1 C-terminus | inhibition, % at 3 µM | AID 651719;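 active means inhibition above the screen-wide average plus 3 SD, cut at about 13% in these data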;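 further: forskolin and galanin both at EC90 stimulate the cells; cAMP rise reported by CNG channel membrane potential dye signal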
TAAR1 nonsel count = counter-screen for TAAR1 antagonists: nonselective antagonists | shares compounds with TAAR1 antag | counterscreen cell line, calcium fluorescence, antagonist mode | inhibition, % at 3 µM | 2,400 compounds, 77% hits | AID 651780; in the data active means inhibition above about 22%;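 further: CHO-Ga16 host cells stimulated with ATP at an EC80 level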
TAAR1 antag conf = confirmation of human TAAR1 antagonists | AID 651785 | TAAR1-expressing cells, fluorescence antagonist read-out | inhibition, % at 3 µM | 2,400 compounds, 40% hits | shares compounds with TAAR1 antag; in the data active means inhibition above about 49%;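 further: CHO-Ga16 host cells challenged with agonist PEA near its EC80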
Ga16 ag counter = nonselective Ga16 agonism, counter-screen | shares compounds with TAAR1 antag | Ga16-expressing cells, calcium fluorescence, agonist counterscreen | activation, % at 3 µM | 2,400 compounds, 18% hits | AID 651953; in the data active means activation above about 12%
TAAR1 ag counter = activates human TAAR1 in antagonist counter-screen; shares compounds with TAAR1 antag; hTAAR1 cell line, fluorescence activation, agonist mode; activation, % at 3 µM; 2,400 compounds, 2% hits; AID 651955; in the data active means activation above about 37%;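 further: CHO cells stably expressing TAAR1 with calcium dye readout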
A number is an active result.

Results for COC(=O)c1ccc(NC(=O)CSc2nc3ccc(N4C(=O)C5C6C=CC(C6)C5C4=O)cc3s2)cc1 (stereo unspecified) ?
TAAR1 antag: 88.2; OX1R antag-1: inactive; TAAR1 ag: inactive; OX1R antag-2: inactive; CHO parental Ca: inactive; GalR3 antagonist: inactive; TAAR1 nonsel count: 41.4; TAAR1 antag conf: 64.9; Ga16 ag counter: 16.9; TAAR1 ag counter: inactive

How did COc1ccccc1OP(=O)(Nc1ccc(Br)cc1)Oc1ccccc1OC do in these assays?
TAAR1 antag: 78.3; OX1R antag-1: inactive; TAAR1 ag: inactive; OX1R antag-2: inactive; CHO parental Ca: inactive; GalR3 antagonist: inactive; TAAR1 nonsel count: 30.2; TAAR1 antag conf: 55.8; Ga16 ag counter: inactive; TAAR1 ag counter: inactive

How did O=C(c1cc2cc(Cl)ccc2[nH]1)N1CCC2(CC1)OCCO2 do in these assays?
TAAR1 antag: inactive; OX1R antag-1: inactive; TAAR1 ag: inactive; OX1R antag-2: inactive; CHO parental Ca: inactive; GalR3 antagonist: inactive

Results for CN1CCC2(CC1)c1ccccc1-c1ccccc12 ?
TAAR1 antag: inactive; TAAR1 ag: inactive; GalR3 antagonist: inactive

Results for COC(=O)C(O)(c1ccc(N(C)C(=O)c2ccc(Cl)c(Cl)c2)cc1)C(F)(F)F (stereo unspecified) ?
TAAR1 antag: inactive; OX1R antag-1: inactive; TAAR1 ag: inactive; OX1R antag-2: inactive; CHO parental Ca: inactive; GalR3 antagonist: inactive

How did Cc1cccc(OP(=O)(NCc2ccccc2)Oc2cccc(C)c2)c1 do in these assays?
TAAR1 antag: 79.6; OX1R antag-1: inactive; TAAR1 ag: inactive; OX1R antag-2: inactive; CHO parental Ca: inactive; GalR3 antagonist: inactive; TAAR1 nonsel count: 34.2; TAAR1 antag conf: 78.0; Ga16 ag counter: 12.9; TAAR1 ag counter: inactive

Results for O=P(NC(c1ccccc1)c1ccccc1)(Oc1ccccc1)Oc1ccccc1 ?
TAAR1 antag: 63.9; OX1R antag-1: inactive; TAAR1 ag: inactive; OX1R antag-2: inactive; CHO parental Ca: inactive; GalR3 antagonist: inactive; TAAR1 nonsel count: 31.7; TAAR1 antag conf: 64.5; Ga16 ag counter: inactive; TAAR1 ag counter: inactive

What do the screens show for `CSCCC(c1nnnn1Cc1ccccc1)N1CCC2(CC1)C(=O)NCN2c1ccccc1` (stereo unspecified)?
TAAR1 antag: 52.4; TAAR1 ag: inactive; GalR3 antagonist: inactive; TAAR1 nonsel count: 27.9; TAAR1 antag conf: inactive; Ga16 ag counter: inactive; TAAR1 ag counter: inactive

What do the screens show for `O=c1c2ccccc2nc(-c2ccccc2)n1-c1ccncc1`?
TAAR1 antag: inactive; OX1R antag-1: inactive; TAAR1 ag: inactive; OX1R antag-2: inactive; CHO parental Ca: inactive; GalR3 antagonist: inactive

How did CSCCC(c1nnnn1Cc1ccccc1)N1CCC(n2c(=O)[nH]c3ccccc32)CC1 (stereo unspecified) do in these assays?
TAAR1 antag: 70.2; TAAR1 ag: inactive; GalR3 antagonist: inactive; TAAR1 nonsel count: 22.2; TAAR1 antag conf: 52.0; Ga16 ag counter: inactive; TAAR1 ag counter: inactive

How did Cc1nc2cc(C(F)(F)F)ccc2n1C1CCN(Cc2nnnn2Cc2ccc3c(c2)OCO3)CC1 do in these assays?
TAAR1 antag: inactive; OX1R antag-1: inactive; TAAR1 ag: inactive; OX1R antag-2: inactive; CHO parental Ca: inactive; GalR3 antagonist: inactive

How did CC(=O)c1cc(C#N)c(N2CCN(C)CC2)nc1C do in these assays?
TAAR1 antag: inactive; OX1R antag-1: inactive; TAAR1 ag: inactive; OX1R antag-2: inactive; CHO parental Ca: inactive; GalR3 antagonist: inactive

How did O=C1NCN(c2ccccc2)C12CCN(C(c1ccnc3ccccc13)c1nnnn1-c1ccc3c(c1)OCCO3)CC2 (stereo unspecified) do in these assays?
TAAR1 antag: 59.2; TAAR1 ag: inactive; GalR3 antagonist: inactive; TAAR1 nonsel count: 28.5; TAAR1 antag conf: inactive; Ga16 ag counter: inactive; TAAR1 ag counter: inactive

How did CC1=NOC2(C)Nc3ncnn3C(c3ccccc3)C12 (stereo unspecified) do in these assays?
TAAR1 antag: inactive; OX1R antag-1: inactive; TAAR1 ag: inactive; OX1R antag-2: inactive; CHO parental Ca: inactive; GalR3 antagonist: inactive

Results for CC(=NCC1CCCO1)c1c(O)n(-c2ccc(Cl)cc2)c(=O)[nH]c1=O (stereo unspecified) ?
TAAR1 antag: inactive; OX1R antag-1: inactive; TAAR1 ag: inactive; OX1R antag-2: inactive; CHO parental Ca: inactive; GalR3 antagonist: inactive

How did O=C(C(Cc1ccccc1)NS(=O)(=O)c1cccc2nsnc12)N1CCC2(CC1)OCCO2 (stereo unspecified) do in these assays?
TAAR1 antag: inactive; OX1R antag-1: inactive; TAAR1 ag: inactive; OX1R antag-2: inactive; CHO parental Ca: inactive; GalR3 antagonist: inactive

What do the screens show for `O=c1[nH]c2ccccc2n1C1CCN(C(CCc2ccccc2)c2nnnn2Cc2ccccc2)CC1` (stereo unspecified)?
TAAR1 antag: 54.8; TAAR1 ag: inactive; GalR3 antagonist: inactive; TAAR1 nonsel count: inactive; TAAR1 antag conf: inactive; Ga16 ag counter: inactive; TAAR1 ag counter: inactive

What do the screens show for `CC(=O)C1(c2ccccc2)CCN(C(=O)C2CCC(=O)N(CCc3cccc(F)c3)C2)CC1` (stereo unspecified)?
TAAR1 antag: 61.1; OX1R antag-1: inactive; TAAR1 ag: inactive; OX1R antag-2: inactive; CHO parental Ca: inactive; GalR3 antagonist: inactive; TAAR1 nonsel count: inactive; TAAR1 antag conf: inactive; Ga16 ag counter: inactive; TAAR1 ag counter: inactive

Results for O=C1NCN(c2ccccc2)C12CCN(C(c1cccc3ccccc13)c1nnnn1C1CCCC1)CC2 (stereo unspecified) ?
TAAR1 antag: inactive; TAAR1 ag: inactive; GalR3 antagonist: inactive

Results for O=C1NCN(c2ccccc2)C12CCN(C(c1ccccc1)c1nnnn1Cc1ccccc1)CC2 (stereo unspecified) ?
TAAR1 antag: 53.0; TAAR1 ag: inactive; GalR3 antagonist: inactive; TAAR1 nonsel count: inactive; TAAR1 antag conf: inactive; Ga16 ag counter: inactive; TAAR1 ag counter: inactive

What do the screens show for `Nc1ccccc1N=Cc1c(O)n(CCC2=CCCCC2)c(=O)[nH]c1=O`?
TAAR1 antag: inactive; OX1R antag-1: inactive; TAAR1 ag: inactive; OX1R antag-2: inactive; CHO parental Ca: inactive; GalR3 antagonist: inactive
